Source: paper PMC9150438 (Methods in enzymology, 2022)

Experiments:
mKSR1-NL W781D = details: mKSR1 W781D interface mutant (Fig. 6F); ref Khan et al., 2020; cited from earlier work
KRAS mutant cell lines = details: ref Khan et al., 2020; cited from earlier work
BRAF = BRAF (Homo sapiens, UniProt P15056); test: ATP-biotin probe labeling competition assay on isolated BRAF; assay type: binding; details: MEK, KSR1:MEK and KSR2:MEK labeled with 2.5 μM probe (Fig. 4E)
mKSR1:MEK1 complex = details: steady-state NanoBRET, 1 μM Tram-bo (Fig. 7A); ref Khan et al., 2020; cited from earlier work
MEK1-NL = MEK1-NL (Homo sapiens, UniProt Q02750); test: NanoBRET tracer build-up; assay type: binding
How it was run: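 HEK293T cells at ~70% confluence were plated at 200,000 cells/mL and transfected with MEK1-NL alone, MEK1-NL plus mKSR1, or mKSR1-NL, then incubated at least 20 h at 37 °C. The Tram-bo tracer was titrated in each scenario to record BRET, giving an apparent EC50 and maximal BRET signal for each. These set the working tracer concentration above EC50.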

SEC = biological target: the molecule itself; test: SEC

MEK1-NL, sequence (Q02750 whole entry): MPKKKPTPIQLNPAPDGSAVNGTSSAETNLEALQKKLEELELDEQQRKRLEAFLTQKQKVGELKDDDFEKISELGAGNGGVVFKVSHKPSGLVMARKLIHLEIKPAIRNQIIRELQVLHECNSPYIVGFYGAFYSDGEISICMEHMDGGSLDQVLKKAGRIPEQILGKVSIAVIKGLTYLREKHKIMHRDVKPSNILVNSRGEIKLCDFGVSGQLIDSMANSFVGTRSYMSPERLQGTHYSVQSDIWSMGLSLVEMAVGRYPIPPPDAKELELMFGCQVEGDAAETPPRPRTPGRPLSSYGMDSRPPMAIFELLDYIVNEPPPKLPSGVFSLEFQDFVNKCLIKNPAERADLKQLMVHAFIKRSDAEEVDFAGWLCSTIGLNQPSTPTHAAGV
BRAF, sequence (P15056 457-717 limits assumed): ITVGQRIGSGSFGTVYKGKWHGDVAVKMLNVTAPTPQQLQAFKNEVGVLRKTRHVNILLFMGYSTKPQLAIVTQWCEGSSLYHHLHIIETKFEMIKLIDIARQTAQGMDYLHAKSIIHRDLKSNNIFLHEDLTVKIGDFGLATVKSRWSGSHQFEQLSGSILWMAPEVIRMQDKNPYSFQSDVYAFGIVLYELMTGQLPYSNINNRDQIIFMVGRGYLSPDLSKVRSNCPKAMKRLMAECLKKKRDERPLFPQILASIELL

Q: With CC(=O)Nc1cccc(-n2c(=O)n(C3CC3)c(=O)c3c(Nc4ccc(I)cc4F)n(C)c(=O)c(C)c32)c1 [trametinib] as the molecule, how does the “dose-response in KSR-NL assay with W781D mutant” value (mKSR1-NL W781D) read?
A: The value was “loss of a Trametinib dose-response”.

Q: With CNS(=O)(=O)Nc1cccc(-n2c(=O)n(C3CC3)c(=O)c3c(Nc4ccc(I)cc4F)n(C)c(=O)c(C)c32)c1 [trametiglue] as the molecule, how does the “potency of growth inhibition relative to trametinib and other MEKi including CH5126766” value (KRAS mutant cell lines) read?
A: The value was “markedly enhanced”.

Q: With CC(C)(C)c1nc(-c2cccc(NS(=O)(=O)c3c(F)cccc3F)c2F)c(-c2ccnc(N)n2)s1 [dabrafenib] as the molecule, how does the “inhibitor specificity in ATP-biotin competition assay” value (BRAF) read?
A: The value was “BRAF-specific inhibition”.

Q: Which “apparent IC50 on free MEK1 compared with the mKSR1:MEK1 complex” value (mKSR1:MEK1 complex) does the source give for O=C(c1ccc(F)c(F)c1Nc1ccc(I)cc1F)N1CC(O)([C@@H]2CCCCN2)C1 [cobimetinib] here?
A: The value was “more potent binding to the complex”.

Q: For Cc1c(=O)n(C)c(Nc2ccc(I)cc2F)c2c(=O)n(C3CC3)c(=O)n(-c3cccc(NC(=O)CCOCCOCCNC(=O)CCc4ccc5n4[B-](F)(F)[N+]4=C(c6ccc[nH]6)C=CC4=C5)c3)c12 [Tram-bo], which “fold difference of Tram-bo EC50, MEK1-NL vs the two MEK1–mKSR1 complex scenarios” value (MEK1-NL; MEK1-NL vs mKSR1-NL and MEK1-NL coexpressed with mKSR1 (Fig. 6C)) is on record?
A: Its value is ~ 20 times.

Q: What about the “apparent EC50 of Tram-bo” value (MEK1-NL; NanoBRET build-up curves (Fig. 6C)) of the same molecule?
A: Its value is “in the nanomolar range”.

B1: KSR1 pseudokinase domain [residues 591–899] (domain or fragment, human, UniProt Q8IVT5 591-899, looked up)
chain: PISRKASQTSVYLQEWDIPFEQVELGEPIGQGRWGRVHRGRWHGEVAIRLLEMDGHNQDHLKLFKKEVMNYRQTRHENVVLFMGACMNPPHLAIITSFCKGRTLHSFVRDPKTSLDINKTRQIAQEIIKGMGYLHAKGIVHKDLKSKNVFYDNGKVVITDFGLFGISGVVREGRRENQLKLSHDWLCYLAPEIVREMTPGKDEDQLPFSKAADVYAFGTVWYELQARDWPLKNQAAEASIWQIGSGEGMKRVLTSVSLGKEVSEILSACWAFDLQERPSFSLLMDMLEKLPKLNRRLSHPGHFWKSADI
Q: Does B1 bind (SEC)?
A: Result: binds
